Assay results reported in ChEMBL document CHEMBL3232758, “Synthesis and evaluation of carbon-linked analogs of dual orexin receptor antagonist filorexant” (Bioorg Med Chem Lett, 2014).
pIC50, pKi: −log10 of the molar value. ≈ marks a conversion by molar mass, not a printed value. Calls of active or inactive are those of the source. The calls are words filed in the database; no cut-off is given here.

What was measured:
[1] = target: T1, Orexin receptor type 2 (Homo sapiens, UniProt O43614); experiment: Binding affinity to human OX2 receptor in cell membrane by in vitro radioligand binding assay; type: cell membranes
T1 sequence (O43614 whole entry): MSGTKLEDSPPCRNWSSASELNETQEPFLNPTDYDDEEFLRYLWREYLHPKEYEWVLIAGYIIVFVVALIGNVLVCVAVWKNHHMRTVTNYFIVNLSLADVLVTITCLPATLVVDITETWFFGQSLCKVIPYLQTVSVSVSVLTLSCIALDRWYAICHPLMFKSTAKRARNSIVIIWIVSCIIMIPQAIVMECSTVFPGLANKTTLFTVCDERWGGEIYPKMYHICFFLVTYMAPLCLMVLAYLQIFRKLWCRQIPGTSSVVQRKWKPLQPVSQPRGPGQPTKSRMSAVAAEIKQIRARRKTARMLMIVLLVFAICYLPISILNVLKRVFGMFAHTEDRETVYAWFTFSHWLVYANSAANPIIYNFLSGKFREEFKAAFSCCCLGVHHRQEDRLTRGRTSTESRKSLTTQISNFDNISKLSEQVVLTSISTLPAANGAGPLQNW
Summary of the method: (§1)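 Radioligand binding to membranes from human cells overexpressing OX1R or OX2R; affinity expressed as Ki.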

[2] = target: T2, Orexin/Hypocretin receptor type 1 (Homo sapiens, UniProt O43613); experiment: Binding affinity to human OX1 receptor in cell membrane by in vitro radioligand binding assay; type: cell membranes; summary of the method: as §1
T2 sequence (O43613 whole entry): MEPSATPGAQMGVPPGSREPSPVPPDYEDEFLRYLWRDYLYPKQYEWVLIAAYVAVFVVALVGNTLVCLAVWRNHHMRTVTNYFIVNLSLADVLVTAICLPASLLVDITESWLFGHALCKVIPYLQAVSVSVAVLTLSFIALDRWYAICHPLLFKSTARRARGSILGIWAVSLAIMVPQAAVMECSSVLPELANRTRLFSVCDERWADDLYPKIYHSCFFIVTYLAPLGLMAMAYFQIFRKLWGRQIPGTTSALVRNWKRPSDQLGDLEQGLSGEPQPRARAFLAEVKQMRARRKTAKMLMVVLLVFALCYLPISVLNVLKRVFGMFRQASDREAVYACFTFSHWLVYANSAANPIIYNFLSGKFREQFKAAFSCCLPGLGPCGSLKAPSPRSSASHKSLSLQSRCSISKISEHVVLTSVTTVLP

[3] = target: T1, Orexin receptor type 2; experiment: Antagonist activity at human OX2 receptor assessed as Ca2+ flux by FLIPR assay; type: functional
[4] = target: T2, Orexin/Hypocretin receptor type 1; experiment: Antagonist activity at human OX1 receptor assessed as Ca2+ flux by FLIPR assay; type: functional
[5] = Lipophilicity, log D of the compound at pH 7 by HPLC analysis; type: physicochemical; details: buffer
Summary of the method: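 High-throughput HPLC logD at pH 7 using a reversed-phase C18 column, with phosphate-buffered saline pH 7 and acetonitrile as mobile phases. The system is calibrated with standards of published shake-flask logD, and logD is read from a linear regression of retention time against logD.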

[6] = target: T3, Cytochrome P450 3A4 (Homo sapiens, UniProt P08684); experiment: Inhibition of CYP3A4 (unknown origin); type: ADME
[7] = Solubility of the compound at pH 7 by HPLC analysis; type: physicochemical; details: buffer
[8] = Plasma protein binding in human; type: ADME, cell-free; details: read-out: PPB (converted)
[9] = Plasma protein binding in dog; type: ADME, cell-free, Canis lupus familiaris; details: read-out: PPB (converted)
[10] = Clearance in iv dosed dog; type: ADME, organism-based, Canis lupus familiaris; details: in vivo
[11] = Half life in iv dosed dog; type: ADME, organism-based, Canis lupus familiaris; details: in vivo
[12] = target: Voltage-gated inwardly rectifying potassium channel KCNH2 (Homo sapiens, UniProt Q12809); experiment: Inhibition of human ERG
[13] = target: Cytochrome P450 2C9 (Homo sapiens, UniProt P11712); experiment: Inhibition of CYP2C9 (unknown origin); type: ADME
[14] = target: Cytochrome P450 2D6 (Homo sapiens, UniProt P10635); experiment: Inhibition of CYP2D6 (unknown origin); type: ADME
[15] = system: Mus musculus; experiment: Sleep promoting activity in wild type mouse sleep EEG model assessed as reduction of active wake at 100 mg/kg, po administered during dark or active phase 4 hrs prior to lights on measured for 2 hrs following drug administration; type: functional, organism-based; parameters: dose 100 mg/kg
Summary of the method: (§2)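 Mice carried surgically implanted radiotelemetry transmitters recording EEG and EMG to score vigilance state; wildtype n = 5, OX2R knockout n = 6. Oral 100 mg/kg or vehicle (20% Vit. E TPGS) in a balanced cross-over, dosed in the dark (active) phase 4 h before lights on. Mean time per state was taken in 30 min intervals and compared by a linear mixed-effects repeated-measures t-test.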

[16] = system: Mus musculus; experiment: Sleep promoting activity in wild type mouse sleep EEG model assessed as increase in delta sleep at 100 mg/kg, po administered during dark or active phase 4 hrs prior to lights on measured for 2 hrs following drug administration; type: functional, organism-based; parameters: dose 100 mg/kg; summary of the method: as §2
[17] = system: Mus musculus; experiment: Sleep promoting activity in wild type mouse sleep EEG model assessed as increase in REM sleep at 100 mg/kg, po administered during dark or active phase 4 hrs prior to lights on measured for 2 hrs following drug administration; type: functional, organism-based; parameters: dose 100 mg/kg; summary of the method: as §2
[18] = system: Mus musculus; experiment: Sleep promoting activity in wild type mouse sleep EEG model assessed as reduction of active wake at 100 mg/kg, po administered during dark or active phase 4 hrs prior to lights on measured during first 30 mins after drug administration; type: functional, organism-based; parameters: dose 100 mg/kg; summary of the method: as §2
[19] = system: Mus musculus; experiment: Sleep promoting activity in wild type mouse sleep EEG model assessed as increase in delta sleep at 100 mg/kg, po administered during dark or active phase 4 hrs prior to lights on measured during first 30 mins after drug administration; type: functional, organism-based; parameters: dose 100 mg/kg; summary of the method: as §2
[20] = system: Mus musculus; experiment: Sleep promoting activity in wild type mouse sleep EEG model assessed as increase in REM sleep at 100 mg/kg, po administered during dark or active phase 4 hrs prior to lights on measured during first 30 mins after drug administration; type: functional, organism-based; parameters: dose 100 mg/kg; summary of the method: as §2
[21] = system: Mus musculus; experiment: Sleep promoting activity in wild type mouse sleep EEG model assessed as duration of sleep at 100 mg/kg, po administered during dark or active phase 4 hrs prior to lights on; type: functional; summary of the method: as §2
[22] = system: Mus musculus; experiment: Sleep promoting activity in OX2 receptor knockout mouse at 100 mg/kg, po administered during dark or active phase 4 hrs prior to lights on; type: functional, organism-based; parameters: dose 100 mg/kg; summary of the method: as §2
[23] = Plasma concentration in mouse at 100 mg/kg, po; type: ADME, organism-based; parameters: dose 100 mg/kg, route oral
[24] = target: CYP3A4 (Homo sapiens, UniProt P08684); experiment: Time-dependent inhibition of CYP3A4 (unknown origin) assessed as IC50 shift ratio; type: ADME; details: read-out: Ratio IC50
[25] = target: T3, Cytochrome P450 3A4; experiment: Time-dependent inhibition of CYP3A4 (unknown origin); type: ADME; details: TDE = time-dependent effect

T3 sequence (P08684 whole entry): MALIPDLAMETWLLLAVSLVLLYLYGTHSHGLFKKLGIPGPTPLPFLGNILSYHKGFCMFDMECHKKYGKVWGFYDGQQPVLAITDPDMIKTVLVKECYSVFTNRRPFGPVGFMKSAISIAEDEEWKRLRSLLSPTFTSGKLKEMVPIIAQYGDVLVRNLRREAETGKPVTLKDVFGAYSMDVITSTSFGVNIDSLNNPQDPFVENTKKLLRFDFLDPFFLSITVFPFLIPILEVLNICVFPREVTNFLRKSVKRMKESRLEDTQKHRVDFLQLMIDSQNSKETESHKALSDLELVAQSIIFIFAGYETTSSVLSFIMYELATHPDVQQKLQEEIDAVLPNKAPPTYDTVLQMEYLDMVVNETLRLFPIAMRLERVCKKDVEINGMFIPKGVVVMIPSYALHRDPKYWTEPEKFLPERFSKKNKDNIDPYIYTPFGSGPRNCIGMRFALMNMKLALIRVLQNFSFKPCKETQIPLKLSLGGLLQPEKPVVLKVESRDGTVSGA
Voltage-gated inwardly rectifying potassium channel KCNH2, sequence (Q12809 whole entry): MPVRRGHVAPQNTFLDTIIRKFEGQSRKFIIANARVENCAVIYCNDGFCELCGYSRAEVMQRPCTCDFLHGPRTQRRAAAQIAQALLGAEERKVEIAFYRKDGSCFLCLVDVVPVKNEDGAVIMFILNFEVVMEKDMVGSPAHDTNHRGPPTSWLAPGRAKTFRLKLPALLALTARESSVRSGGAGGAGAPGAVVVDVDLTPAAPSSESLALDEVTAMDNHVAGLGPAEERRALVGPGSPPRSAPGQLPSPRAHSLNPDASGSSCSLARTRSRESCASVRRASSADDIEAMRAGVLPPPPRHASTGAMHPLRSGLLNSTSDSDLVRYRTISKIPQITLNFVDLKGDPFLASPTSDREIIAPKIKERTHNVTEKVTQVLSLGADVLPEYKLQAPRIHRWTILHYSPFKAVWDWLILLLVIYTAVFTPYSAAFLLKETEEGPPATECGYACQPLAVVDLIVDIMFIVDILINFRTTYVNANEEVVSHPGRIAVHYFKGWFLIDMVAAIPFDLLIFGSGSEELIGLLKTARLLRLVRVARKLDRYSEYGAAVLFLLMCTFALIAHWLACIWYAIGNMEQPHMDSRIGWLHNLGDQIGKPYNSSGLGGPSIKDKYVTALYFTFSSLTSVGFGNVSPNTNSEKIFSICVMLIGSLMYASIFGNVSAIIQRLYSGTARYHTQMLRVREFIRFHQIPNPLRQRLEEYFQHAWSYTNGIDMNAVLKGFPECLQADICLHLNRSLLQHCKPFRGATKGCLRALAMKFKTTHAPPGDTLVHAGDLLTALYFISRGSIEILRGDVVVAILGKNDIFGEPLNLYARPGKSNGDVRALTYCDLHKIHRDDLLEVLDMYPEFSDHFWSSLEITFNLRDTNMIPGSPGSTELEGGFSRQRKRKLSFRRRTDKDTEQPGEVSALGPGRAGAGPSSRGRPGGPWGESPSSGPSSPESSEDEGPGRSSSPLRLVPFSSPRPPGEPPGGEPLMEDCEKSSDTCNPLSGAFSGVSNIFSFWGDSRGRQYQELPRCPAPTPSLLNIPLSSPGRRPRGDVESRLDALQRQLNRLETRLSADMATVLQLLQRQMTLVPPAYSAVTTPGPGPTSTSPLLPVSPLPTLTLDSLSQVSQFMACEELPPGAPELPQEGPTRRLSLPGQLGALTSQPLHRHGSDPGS
Cytochrome P450 2D6, sequence (P10635 whole entry): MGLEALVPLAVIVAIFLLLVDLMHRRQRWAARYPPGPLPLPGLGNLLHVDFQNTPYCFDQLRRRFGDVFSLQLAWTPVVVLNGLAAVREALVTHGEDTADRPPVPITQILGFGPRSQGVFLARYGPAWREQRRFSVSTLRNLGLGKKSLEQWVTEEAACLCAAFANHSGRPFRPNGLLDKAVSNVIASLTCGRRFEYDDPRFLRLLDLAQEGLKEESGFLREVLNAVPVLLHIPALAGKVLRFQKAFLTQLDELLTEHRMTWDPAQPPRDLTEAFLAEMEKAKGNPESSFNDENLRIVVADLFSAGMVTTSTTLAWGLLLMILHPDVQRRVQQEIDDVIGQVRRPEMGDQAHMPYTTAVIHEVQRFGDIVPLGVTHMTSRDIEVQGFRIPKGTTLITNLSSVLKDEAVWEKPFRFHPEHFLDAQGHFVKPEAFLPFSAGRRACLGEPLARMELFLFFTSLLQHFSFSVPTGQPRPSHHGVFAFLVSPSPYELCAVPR
Cytochrome P450 2C9, sequence (P11712 whole entry): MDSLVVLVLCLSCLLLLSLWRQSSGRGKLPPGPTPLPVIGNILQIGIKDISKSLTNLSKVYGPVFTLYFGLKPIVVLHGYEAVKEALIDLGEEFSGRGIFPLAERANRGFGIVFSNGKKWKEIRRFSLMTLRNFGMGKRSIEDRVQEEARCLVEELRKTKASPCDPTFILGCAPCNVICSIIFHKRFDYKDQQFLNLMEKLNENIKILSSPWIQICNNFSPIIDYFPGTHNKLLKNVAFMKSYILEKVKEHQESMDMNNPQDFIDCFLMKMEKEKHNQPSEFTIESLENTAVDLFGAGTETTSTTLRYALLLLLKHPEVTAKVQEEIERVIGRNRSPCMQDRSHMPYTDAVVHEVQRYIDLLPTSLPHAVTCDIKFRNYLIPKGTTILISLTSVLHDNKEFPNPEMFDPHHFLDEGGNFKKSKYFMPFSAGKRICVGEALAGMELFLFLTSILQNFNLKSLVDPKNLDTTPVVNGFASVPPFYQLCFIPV
CYP3A4, sequence (P08684 whole entry): as the sequence (P08684 whole entry) above

Q: Which results are given for `Cc1ccc(-n2nccn2)c(C(=O)N2C[C@H](C#Cc3ccccn3)CC[C@H]2C)c1`?
A: pKi [1]: 7.96; pKi [2]: 7.57; pIC50 [3]: 7.38; pIC50 [4]: 7.00

Q: With `Cc1ccc(-n2nccn2)c(C(=O)N2C[C@H](C#Cc3cccc(CO)n3)CC[C@H]2C)c1` as the compound, how does the pKi [1] read?
A: 8.25

Q: What about the pKi [2] of the same compound?
A: 7.74

Q: And the pIC50 [3]?
A: 7.59

Q: And the pIC50 [4]?
A: 7.23

Q: What about the logD [5] of the same compound?
A: 2.1

Q: With `Cc1ccc(-n2nccn2)c(C(=O)N2C[C@H](/C=C\c3ccc(F)cn3)CC[C@H]2C)c1` as the compound, how does the pKi [1] read?
A: 7.55

Q: And the pKi [2]?
A: 6.87

Q: What about the pIC50 [3] of the same compound?
A: 6.38

Q: What about the pIC50 [4] of the same compound?
A: 6.15

Q: With `Cc1ccc(-n2nccn2)c(C(=O)N2C[C@H](C#Cc3ccncc3)CC[C@H]2C)c1` as the compound, how does the pKi [1] read?
A: 8.15

Q: What about the pKi [2] of the same compound?
A: 7.59

Q: With `Cc1ccc(-n2nccn2)c(C(=O)N2C[C@H](CCc3ccc(F)cn3)CC[C@H]2C)c1` as the compound, how does the pKi [1] read?
A: 7.59

Q: What about the pKi [2] of the same compound?
A: 6.33

Q: What about the pIC50 [3] of the same compound?
A: 6.84

Q: And the pIC50 [4]?
A: 6.06

Q: What does the source list for `Cc1ccc(-n2nccn2)c(C(=O)N2C[C@H](COc3ccc(F)cn3)CC[C@H]2C)c1`?
A: pKi [1]: 9.70; pKi [2]: 9.00; pIC50 [3]: 7.82; pIC50 [4]: 7.80

Q: What does the source list for `Cc1ccc(-n2nccn2)c(C(=O)N2C[C@H](C#Cc3cccc(CO)c3)CC[C@H]2C)c1`?
A: pKi [1]: 9.28; pKi [2]: 9.25; pIC50 [3]: 8.20; pIC50 [4]: 8.20; pIC50 [6]: 5.40

Q: What does the source list for `Cc1ccc(-n2nccn2)c(C(=O)N2C[C@H](C#Cc3cncc(CO)c3)CC[C@H]2C)c1`?
A: pKi [1]: 7.49; pKi [2]: 6.97

Q: With `Cc1ccc(-n2nccn2)c(C(=O)N2C[C@H](/C=C/c3ccc(F)cn3)CC[C@H]2C)c1` as the compound, how does the pKi [1] read?
A: 8.52

Q: And the pKi [2]?
A: 7.77

Q: And the pIC50 [3]?
A: 7.47

Q: What about the pIC50 [4] of the same compound?
A: 6.85

Q: With `Cc1ccc(-n2nccn2)c(C(=O)N2C[C@H](C#Cc3ccc(F)cn3)CC[C@H]2C)c1` as the compound, how does the pKi [1] read?
A: 8.96

Q: What about the pKi [2] of the same compound?
A: 8.96

Q: What about the pIC50 [3] of the same compound?
A: 7.62

Q: And the pIC50 [4]?
A: 7.51

Q: What about the pIC50 [6] of the same compound?
A: < 4.30

Q: And the logD [5]?
A: 3.7

Q: What about the solubility [7] of the same compound?
A: 124 µM (≈ 50 µg/mL)

Q: And the fraction unbound [8]?
A: 0.009

Q: What about the fraction unbound [9] of the same compound?
A: 0.039

Q: What about the clearance [10] of the same compound?
A: 1.6 mL/min/kg

Q: What about the half-life [11] of the same compound?
A: 2 h

Q: And the INH [12]?
A: 23 µM

Q: What about the INH [13] of the same compound?
A: 32 µM

Q: What about the INH [14] of the same compound?
A: > 50 µM

Q: And the Activity [15]?
A: Active

Q: What about the Activity [16] of the same compound?
A: Active

Q: And the Activity [17]?
A: Active

Q: What about the Activity [18] of the same compound?
A: Active

Q: And the Activity [19]?
A: Active

Q: And the Activity [20]?
A: Active

Q: And the Time [21]?
A: 2 h

Q: What about the Activity [22] of the same compound?
A: inactive

Q: What about the AUC [23] of the same compound?
A: 60 µM·h

Q: And the IC50 shift [24]?
A: > 6.4

Q: And the “inhibition (INH)” value [25]?
A: tde

Q: With `Cc1ccc(-n2nccn2)c(C(=O)N2C[C@H](C#Cc3cnccc3O)CC[C@H]2C)c1` as the compound, how does the pKi [1] read?
A: 8.12

Q: What about the pKi [2] of the same compound?
A: 6.06

Q: And the pIC50 [3]?
A: 7.28

Q: What about the pIC50 [4] of the same compound?
A: 5.41

Q: Which results are given for `Cc1ccc(-n2nccn2)c(C(=O)N2C[C@H](C#Cc3cccnc3O)CC[C@H]2C)c1`?
A: pKi [1]: 7.62; pKi [2]: 7.62

Q: With `Cc1ccc(-n2nccn2)c(C(=O)N2C[C@H](C#Cc3cc(CO)ccn3)CC[C@H]2C)c1` as the compound, how does the pKi [1] read?
A: 7.38

Q: What about the pKi [2] of the same compound?
A: 7.12

Q: Which results are given for `Cc1ccc(-n2nccn2)c(C(=O)N2C[C@H](C#Cc3ccc(CO)nc3)CC[C@H]2C)c1`?
A: pKi [1]: 6.82; pKi [2]: 6.47

Q: With `Cc1ccc(-n2nccn2)c(C(=O)N2C[C@H](C#Cc3ccnc(CO)c3)CC[C@H]2C)c1` as the compound, how does the pKi [1] read?
A: 7.60

Q: And the pKi [2]?
A: 7.12

Q: What about the pIC50 [3] of the same compound?
A: 7.00

Q: What about the pIC50 [4] of the same compound?
A: 6.53

Q: With `Cc1ccc(-n2nccn2)c(C(=O)N2C[C@H](C#Cc3cccnc3)CC[C@H]2C)c1` as the compound, how does the pKi [1] read?
A: 7.39

Q: And the pKi [2]?
A: 6.97

Q: What about the pIC50 [3] of the same compound?
A: 7.55

Q: And the pIC50 [4]?
A: 7.08

Q: Which results are given for `Cc1ccc(-n2nccn2)c(C(=O)N2C[C@H](C#Cc3ccc(CO)cn3)CC[C@H]2C)c1`?
A: pKi [1]: 6.89; pKi [2]: 6.68
